Shown are actives, neighbours in structure and some others; about 4% of the full set was active somewhere.
Exocytosis inh: blocks lytic granule exocytosis; TALL-104 LAMP-1 surface exposure, flow cytometry; cells stimulated with thapsigargin and PMA; inhibition, % at 10 µM; 360,000 tested, 0.66% active; AID 651702;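 active means inhibition above about 55%, limit read from the data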
XBP1 UPR activ: adaptive UPR (XBP1) activation; CHO-XBP1 luciferase reporter, IRE1-XBP1 UPR activation, luminescence; percent of tunicamycin response, DMSO as zero; activation, % at 20 µM; 330,000 tested, 0.33% active; AID 463104;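 active means versus positive control, 20 µM dose yields 30% or more activation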
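incubation = overnight seeding at 37 °C, 6 h compound treatment at 37 °C | assay system = CHO-XBP1 cells stably carrying IRE1-XBP1-driven luciferase reporter | input = 1000 cells per well | detection = luciferase luminescence | dosing = single point, 20 µM final compound, 1% DMSO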
ABHD5-PLIN5 inh: ABHD5-PLIN5 protein interaction inhibition | Q00G26+Q8WTS1 | Split G. princeps luciferase complementation, luminescence, 4 h | inhibition, % at 4 µM | 360,000 tested, 0.78% active;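 active means inhibition above the mean inhibition across every tested compound plus 3 SD, cut at about 22% in these data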
Target sequence (Q00G26 whole entry, looked up): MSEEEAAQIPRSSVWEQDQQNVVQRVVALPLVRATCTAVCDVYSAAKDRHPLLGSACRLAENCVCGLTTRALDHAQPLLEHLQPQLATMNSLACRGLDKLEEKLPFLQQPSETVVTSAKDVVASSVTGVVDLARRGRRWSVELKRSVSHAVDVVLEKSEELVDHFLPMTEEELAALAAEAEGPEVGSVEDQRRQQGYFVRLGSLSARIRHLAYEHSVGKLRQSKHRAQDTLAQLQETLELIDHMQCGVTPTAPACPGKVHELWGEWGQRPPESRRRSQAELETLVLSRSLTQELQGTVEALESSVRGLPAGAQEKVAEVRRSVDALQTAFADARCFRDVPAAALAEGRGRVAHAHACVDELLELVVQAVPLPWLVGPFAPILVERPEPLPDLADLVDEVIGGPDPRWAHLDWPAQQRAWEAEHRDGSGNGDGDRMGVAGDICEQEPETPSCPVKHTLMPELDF
Target sequence (Q8WTS1 whole entry, looked up): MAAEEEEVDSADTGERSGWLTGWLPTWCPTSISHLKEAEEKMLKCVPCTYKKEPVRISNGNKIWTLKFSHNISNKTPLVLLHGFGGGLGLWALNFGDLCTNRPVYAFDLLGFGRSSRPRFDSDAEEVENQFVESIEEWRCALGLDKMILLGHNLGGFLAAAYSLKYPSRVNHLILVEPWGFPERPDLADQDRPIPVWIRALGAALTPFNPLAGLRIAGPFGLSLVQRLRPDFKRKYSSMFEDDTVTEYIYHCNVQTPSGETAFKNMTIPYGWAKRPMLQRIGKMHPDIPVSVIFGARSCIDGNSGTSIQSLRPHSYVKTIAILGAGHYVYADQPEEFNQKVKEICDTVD
Mdm2-MdmX inh: disrupts the human Mdm2-MdmX interaction; SaOS-2 split-luciferase Mdm2/MdmX complementation, luminescence; 330,000 tested, 3% active; inhibition, % at 8 µM;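 active means inhibition of at least 50% at 8 µM in the primary screen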
UPR CHOP act: activators of apoptotic arm of unfolded protein response (CHOP). activation, % at 10 µM. 330,000 tested, 0.34% active. CHO-CHOP luciferase reporter, UPR activation, luminescence; percent of tunicamycin response over DMSO baseline;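 active means at 10 µM dose, activation of 40% or more, normalized to positive control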
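Material: CHO-CHOP cells, stable luciferase reporter of PERK-eIF2a-CHOP signalling; quantity: 500 reporter cells seeded per well; buffer or medium: F12 medium containing 10% fetal bovine serum; compound: one dose, 10 µM in 0.5% DMSO; incubation: 6 h compound treatment, 37 °C; measured by: Steady-Glo luciferase luminescence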
Exocytosis CP01: blocks lytic granule exocytosis; 1,500 tested, 11% active; shares compounds with Exocytosis inh; inhibition, % at 10 µM; TALL-104 cells, LAMP-1 externalization, flow cytometry; stimulated with PMA plus thapsigargin; in the data active means inhibition above about 60%
Each line names hits and unclear results; the compound was inactive in the other large screens (follow-up assays come after a bar, where shown).

Clc1ccc(CSc2cnnc3ccccc23)cc1Cl	none (no result: XBP1 UPR activ, Mdm2-MdmX inh, UPR CHOP act)
c1ccc2[nH]c(Cn3nnc4ccccc43)nc2c1	Exocytosis inh 59 | Exocytosis CP01 inactive
CCN(CC)CC(=O)Nc1ccc(/C(C)=N/NC2=NCCN2)cc1	none
COc1cc(OC)cc(C(=O)NCCNc2nc3cc(C)cc(C)c3cc2C#N)c1	Exocytosis inh 61 | Exocytosis CP01 inactive
C=CCOc1ccccc1CN1CCC(CO)(CCOc2ccccc2)CC1	Exocytosis inh 69 | Exocytosis CP01 inactive
COc1cc2nc(N3CCNCC3)nc(N)c2cc1OC	none
COc1ccc(OC)c(-c2csc(NC(=O)Cc3ccc(F)cc3)n2)c1	Exocytosis inh 97 | Exocytosis CP01 inactive
CCCn1c(N)c(C(=O)CN2CCN(S(=O)(=O)c3cccs3)CC2)c(=O)[nH]c1=O	none
CCCCC[C@@H](C)N1C[C@@H](COCc2ccccc2)Oc2cc(N3CC[C@H](N(C)C)C3)ccc2S1(=O)=O	Exocytosis inh 56 (no result: XBP1 UPR activ, Mdm2-MdmX inh, UPR CHOP act) | Exocytosis CP01 69
O=C(c1cnn2c(C(F)(F)F)cc(-c3ccc4c(c3)OCO4)nc12)N1CCCCC1	none
O=S(=O)(c1ccccc1F)N1CCN(CC(O)c2ccccc2)CC1 (configuration not stated)	Exocytosis inh 80 | Exocytosis CP01 inactive
CN1CCN(c2ccc(NC(=O)c3cccc(OCc4ccccc4)c3)cc2)CC1	Exocytosis inh 58 | Exocytosis CP01 inactive
O=C(NCCC1CCCCN1S(=O)(=O)c1ccccc1)C(=O)NCc1ccccn1 (configuration not stated)	none
CC(Cl)C(=O)Nc1cc(C(C)(C)C)nn1-c1ccccc1 (configuration not stated)	none
CC1(C)Cc2c(c(N3CCOCC3)nc3sc4c(NCc5ccco5)nnnc4c23)CS1	none
Cc1noc(C)c1S(=O)(=O)N(CC(=O)NC(C)c1ccccc1)c1ccc(C(C)C)cc1 (configuration not stated)	Exocytosis inh 70 | Exocytosis CP01 inactive
CCc1nc2ccc(C(=O)Nc3cc(-c4ccccc4)ccc3OC)cn2c1N(CC)CCN(C)C	Exocytosis inh 60 (no result: XBP1 UPR activ, Mdm2-MdmX inh, UPR CHOP act) | Exocytosis CP01 inactive
CCCCCCNC(=O)c1cccc(-c2ccc(C)c3ccccc23)n1	Exocytosis inh 58 | Exocytosis CP01 inactive
Cc1ccc(NS(=O)(=O)c2cc(C(=O)NCc3cccnc3)ccc2C)cc1	Exocytosis inh 63 | Exocytosis CP01 inactive
O=C(NN1CCOCC1)c1cc(-c2cccs2)nc2ccccc12	none
CC(=O)N1N=C(c2ccco2)CC1c1cccs1 (configuration not stated)	none
COc1ccc(S(=O)(=O)N(CC(=O)NC(C)C)Cc2ccccc2)cc1	none
CCC(=O)Nc1ccc(NC(=S)NC(=O)/C=C/c2ccco2)cc1	none
CCOc1ccccc1Nc1cc(C)nc2ccc(C)cc12	Exocytosis inh 81 | Exocytosis CP01 inactive
Cc1ccsc1CN(C)CC(=O)Nc1ccc([N+](=O)[O-])cc1Cl	Exocytosis inh 99 | Exocytosis CP01 inactive
CCOC(=O)CSc1ccc(C(=O)N2CCN(C)CC2)cc1[N+](=O)[O-]	none
COc1cc(CN2CCCC(N3CCN(c4ccc(F)cc4)CC3)C2)ccc1F (configuration not stated)	Exocytosis inh 61 | Exocytosis CP01 inactive
COc1ccc(C(=O)OC(C)C(=O)NC(C)CCc2ccccc2)c(OC)c1 (configuration not stated)	Exocytosis inh 58 | Exocytosis CP01 inactive
O=C(Cc1cccs1)N(Cc1ccco1)C1(C(=O)NC2CCCCC2)CCCCC1	none
CCCN(C)C1CN(Cc2cn(Cc3ccc(C(F)(F)F)cc3)nn2)S(=O)(=O)C1 (configuration not stated)	none (no result: XBP1 UPR activ, Mdm2-MdmX inh, UPR CHOP act)
Cc1nc2nc(C)c(NS(=O)(=O)c3ccc(Cl)cc3)c(=O)n2[nH]1	none
CCOC(=O)c1c(N2CCN(c3ccccc3)CC2)cc(C)nc1C	Exocytosis inh 62 | Exocytosis CP01 inactive
CC(=O)N1c2ccccc2S(=O)(=O)c2c1ccc1ccccc21	Exocytosis inh 79 (no result: XBP1 UPR activ, Mdm2-MdmX inh, UPR CHOP act) | Exocytosis CP01 inactive
